Data published in ChEMBL document CHEMBL1125002, “Antiarthritic and suppressor cell inducing activity of azaspiranes: structure-function relationships of a novel class of immunomodulatory agents” (J Med Chem, 1990).
Active and inactive are the calls of the source. No cut-off for these calls is given here.

Key:
Rattus norvegicus [1] = test: Total starting number of animals upon administration at a dose of 7.5 mg/kg; 8/8; assay type: functional
Rattus norvegicus [2] = test: Total starting number of animals upon administration at a dose of 30 mg/kg; 0/8; assay type: functional
Rattus norvegicus [3] = test: Adjuvant arthritic rat activity with respect to spirogermanium at a dose of 7.5 mg/kg; assay type: functional
How it was run: (§1)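 Lewis rats given adjuvant on day 0. Drug homogenized in aqueous 0.5% gum tragacanth, given orally at 10 mL/kg daily on days 0–10. Volume of the noninjected (secondary) hind paw measured on day 16 by mercury displacement. Activity is relative to non-drug controls and scaled to spirogermanium at 30 mg/kg, which is set at 1.00. Significance by Student's t test.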

Rattus norvegicus [4] = test: Adjuvant arthritic rat activity with respect to spirogermanium at a dose of 15 mg/kg; assay type: functional; how it was run: as §1
Rattus norvegicus [5] = test: Total starting number of animals upon administration at a dose of 15 mg/kg; 8/8; assay type: functional
Rattus norvegicus [6] = test: Adjuvant arthritic rat activity determined with respect to spirogermanium at a dose of 30 mg/kg; assay type: functional; how it was run: as §1
Rattus norvegicus [7] = test: Total starting number of animals upon administration at a dose of 30 mg/kg; 8/8; assay type: functional
Rattus norvegicus [8] = test: Total starting number of animals upon administration at a dose of 30 mg/kg; 5/6; assay type: functional
Rattus norvegicus [9] = test: Total starting number of animals upon administration at a dose of 60 mg/kg; 0/6; assay type: functional
Rattus norvegicus [10] = test: (§2) Adjuvant arthritic rat activity with respect to spirogermanium at a dose of 60 mg/kg; assay type: functional
Rattus norvegicus [11] = test: Adjuvant arthritic rat activity with respect to spirogermanium at a dose of 30 mg/kg; assay type: functional; how it was run: as §1
Rattus norvegicus [12] = test: Total starting number of animals upon administration at a dose of 30 mg/kg; 7/8; assay type: functional
Rattus norvegicus [13] = test: Total starting number of animals upon administration at a dose of 60 mg/kg; 8/8; assay type: functional
Rattus norvegicus [14] = test: as §2; assay type: functional; how it was run: as §1; remark: listed apart in the source
Rattus norvegicus [15] = test: Total starting number of animals upon administration at a dose of 30 mg/kg; 6/6; assay type: functional
Rattus norvegicus [16] = test: Total starting number of animals upon administration at a dose of 25 mg/kg; 7/7; assay type: functional
Rattus norvegicus [17] = test: Adjuvant arthritic rat activity with respect to spirogermanium at a dose of 25 mg/kg; assay type: functional
Rattus norvegicus [18] = test: Total starting number of animals upon administration at a dose of 10 mg/kg; 7/7; assay type: functional
Rattus norvegicus [19] = test: Total starting number of animals upon administration at a dose of 30 mg/kg; 7/7; assay type: functional
Rattus norvegicus [20] = test: Adjuvant arthritic rat activity with respect to spirogermanium at a dose of 10 mg/kg; assay type: functional
Rattus norvegicus [21] = test: Total starting number of animals upon administration at a dose of 90 mg/kg; 0/7; assay type: functional
Rattus norvegicus [22] = test: Total starting number of animals upon administration at a dose of 60 mg/kg; 5/8; assay type: functional
Rattus norvegicus [23] = test: Total starting number of animals upon administration at a dose of 15 mg/kg; 1/8; assay type: functional
Rattus norvegicus [24] = test: Total starting number of animals upon administration at a dose of 30 mg/kg; 0/7; assay type: functional
Rattus norvegicus [25] = test: Total starting number of animals upon administration at a dose of 30 mg/kg; 3/8; assay type: functional
Rattus norvegicus [26] = test: Total starting number of animals upon administration at a dose of 15 mg/kg; 0/7; assay type: functional, organism-based; parameters: dose 15 mg/kg
Rattus norvegicus [27] = test: Total starting number of animals upon administration at a dose of 60 mg/kg; 0/7; assay type: functional, organism-based; parameters: dose 60 mg/kg
Rattus norvegicus [28] = test: Adjuvant arthritic rat activity with respect to spirogermanium at a dose of 15 mg/kg, inactive; assay type: functional, organism-based; parameters: dose 15 mg/kg
Rattus norvegicus [29] = test: Adjuvant arthritic rat activity with respect to spirogermanium at a dose of 30 mg/kg, active; assay type: functional, organism-based; parameters: dose 30 mg/kg
Rattus norvegicus [30] = test: Total starting number of animals upon administration at a dose of 15 mg/kg; 2/8; assay type: functional

Molecule | Activity (Rattus norvegicus [6]) | Survival (Rattus norvegicus [7]) | other results
CCCCCC1(CCCCC)CCC2(CCN(CCCN(C)C)CC2)CC1 |  |  | Survival (Rattus norvegicus [1]): 8; Survival (Rattus norvegicus [2]): 0; Activity (Rattus norvegicus [3]): 0.18; Activity (Rattus norvegicus [4]): 0.18; Survival (Rattus norvegicus [5]): 8
CCCCN(CCCC)CCCN1CCC2(CCC(CCC)(CCC)CC2)C1 | 0.07 | 8 | 
CCCC1(CCC)CCC2(CCN(CCCN)C2)CC1 | 0.91 |  | Survival (Rattus norvegicus [8]): 5
CCCC1(CCC)CCC2(CCN(CCCN(C)C)C2)CC1 | 1.35 | 8 | Survival (Rattus norvegicus [9]): 0; Activity (Rattus norvegicus [4]): 0.18; Survival (Rattus norvegicus [5]): 8
CCCC1(CCC)CCC2(CCN(CCCN(CC)CC)C2)CC1 [ATIPRIMOD] | 1.42 | 8 | 
CN(C)CCCN1CCC2(CC[Si](C)(C)CC2)C1 |  | 0 | Activity (Rattus norvegicus [10]): 0
CCCC1(CCC)CCC2(CCN(CCCCCCCN(C)C)C2)CC1 |  | 8 | Activity (Rattus norvegicus [11]): 1.57
CCCC1(CCC)CCC2(CCN(CCCCCCN(C)C)C2)CC1 | 1.2 | 8 | 
CC(C)CC1(CC(C)C)CCC2(CCN(CCCN(C)C)C2)CC1 | 0.97 |  | Survival (Rattus norvegicus [12]): 7
CN(C)CCCN1CCC2(CCC(c3ccccc3)CC2)C1 (stereo not given) | 0.25 | 8 | 
CN(C)CCCN1CCC2(CCCCCC2)C1.Cl | 0.2 | 8 | 
CN(C)CCCN1CCC2(CC3CCC2C3)C1.Cl (stereo not given) | 0 | 8 | Survival (Rattus norvegicus [13]): 8; Activity (Rattus norvegicus [14]): 0.1
CCCC1(CCC)CCC2(CCN(CCCCN(C)C)C2)CC1 | 0.46 | 8 | 
CCCC1(CCC)CCC2(CCN(CCCNC)C2)CC1 | 1.55 |  | Survival (Rattus norvegicus [15]): 6
CN(C)CCCN1CCC2(CCCCC2)CC1 | 0.2 | 8 | 
CN(C)CCCN1CCC2(CCSCC2)C1 |  |  | Survival (Rattus norvegicus [16]): 7; Activity (Rattus norvegicus [17]): 0
CCC1(CC)CCC2(CCN(CCCN(C)C)C2)CC1 | 0.57 |  | Survival (Rattus norvegicus [18]): 7; Survival (Rattus norvegicus [19]): 7; Activity (Rattus norvegicus [20]): 0.1; Survival (Rattus norvegicus [21]): 0
CN(C)CCCN1CCC2(CCC3(CCCCCC3)CC2)C1 | 0.22 | 8 | Survival (Rattus norvegicus [22]): 5; Activity (Rattus norvegicus [14]): 1.7
CC1CCCC2(CCN(CCCN(C)C)C2)C1.Cl (stereo not given) | 0 | 8 | 
CC1CCC2(CC1)CCN(CCCN(C)C)CC2 | 0.25 | 8 | 
CN(C)CCCN1CCC2(CCC(C(C)(C)C)CC2)C1 (stereo not given) | 0.31 | 8 | 

Molecule | Activity (Rattus norvegicus [6]) | Survival (Rattus norvegicus [7]) | other results
CCC1(CC)CCC2(CCN(CCCN(C)C)CC2)CC1 | 0.3 |  | Survival (Rattus norvegicus [18]): 7; Survival (Rattus norvegicus [19]): 7; Activity (Rattus norvegicus [20]): 0.03; Survival (Rattus norvegicus [21]): 0
CCCC1(CCC)CCC2(CCN(CCCO)C2)CC1.Cl |  |  | Survival (Rattus norvegicus [13]): 8; Activity (Rattus norvegicus [14]): 0.31
CCCC1(CCC)CCC2(CCN(CCCNC(C)=O)C2)CC1 | 0.24 |  | Survival (Rattus norvegicus [15]): 6
CN(C)CCCN1CCC2(CCCCC2)C1 | 0.27 | 8 | 
CN(C)CCCN1CC2C3CCC(CC3)C2C1.Cl (stereo not given) | 0.35 | 8 | 
CCCCCCCCCCC1CCC2(CC1)CCN(CCCN(C)C)C2 (stereo not given) |  | 8 | Activity (Rattus norvegicus [11]): 0.78
CC[Si]1(CC)CCC2(CCN(CCCN(C)C)C2)CC1 | 0.92 | 8 | Activity (Rattus norvegicus [4]): 0.27; Survival (Rattus norvegicus [5]): 8
CCCC1(CCC)CCC2(CCN(CCCN3CCOCC3)C2)CC1.Cl | 0 |  | Survival (Rattus norvegicus [23]): 1; Survival (Rattus norvegicus [24]): 0; Activity (Rattus norvegicus [4]): 0
CCCC1(CCC)CCC2(CCN(CCCN3CCCCC3)C2)CC1 | 1.7 | 8 | 
CCCC1(CCC)CCC2(CCN(CCCN(C)C)CC2)CC1 | 1.02 |  | Survival (Rattus norvegicus [25]): 3
CN(C)CCCN1CCC2(CCC(C(C)(C)C)CC2)CC1 | 0.33 |  | Survival (Rattus norvegicus [18]): 7; Survival (Rattus norvegicus [19]): 7; Activity (Rattus norvegicus [20]): 0.04; Survival (Rattus norvegicus [21]): 0
CCCN(CCC)CCCN1CCC2(CCC(CCC)(CCC)CC2)C1 | 0.43 | 8 | 
CN(C)CCCN1CCC2(CCC(C)(C)CC2)C1 | 0.12 | 8 | 
CCCC1(CCC)CCC2(CCN(CCCCCN(C)C)C2)CC1 | 0.82 | 8 | 
CCCC1(CCC)CCC2(CCN(CCN(C)C)C2)CC1 | 0 | 8 | 
[3-(8,8-Diethyl-2-aza-8-germa-spiro[4.5]dec-2-yl)-propyl]-dimethyl-amine |  |  | Survival (Rattus norvegicus [26]): 0; Survival (Rattus norvegicus [24]): 0; Survival (Rattus norvegicus [27]): 0; Activity (Rattus norvegicus [28]): inactive; Activity (Rattus norvegicus [29]): Active
CCCC1(CCC)CCC2(CCN(CCCN3CCCC3)C2)CC1 | 1.03 | 8 | 
CCCCC1(CCCC)CCC2(CCN(CCCN(C)C)C2)CC1 |  |  | Survival (Rattus norvegicus [1]): 8; Survival (Rattus norvegicus [2]): 0; Activity (Rattus norvegicus [3]): 0.41; Survival (Rattus norvegicus [30]): 2
CCCC1(CCC)CCC2(CC1)CC[N+](C)(CCC[N+](C)(C)C)C2 (stereo not given) | 0.05 | 8 | 
CCCCCC1(CCCCC)CCN(CCCN(C)C)C1.Cl | 0.19 | 8 | 
